# In ChEMBL document CHEMBL2321765 (J Med Chem, 2013):
# Key:
# CYP3A4 [1] = biological target: T1, CYP3A4 (Homo sapiens, UniProt P08684); experiment: Time dependent inhibition of CYP3A4 in human liver microsomes using testosterone as substrate at 10 uM preincubated for 30 mins by LC-MS-MS analysis relative to control; format: ADME, Microsome; conditions: probe testosterone, read-out: TDI
# Outline: (§1)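 CYP3A4 metabolism of testosterone was measured after 0 or 30 min preincubation of enzyme with test article at the indicated concentration. Activity lost via preincubation, relative to the zero-minute control with the same inhibitor, was the end point. 6β-OH testosterone was detected by LC-MS/MS with cortisone as internal standard.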
# CYP3A4 [2] = biological target: T1, CYP3A4; experiment: Inhibition of CYP3A4 in human liver microsomes using testosterone as substrate at 10 uM by LC-MS-MS analysis relative to control; format: ADME, Microsome; conditions: probe testosterone
# Cytochrome P450 3A4 = Cytochrome P450 3A4 (Homo sapiens, UniProt P08684); experiment: Time dependent inhibition of CYP3A4 in human liver microsomes using testosterone as substrate by LC-MS-MS analysis relative to control; format: ADME, Microsome; outline: as §1
# [3] = Half life in dog; format: ADME, organism-based, Canis lupus familiaris; conditions: in vivo
# [4] = Volume of distribution at steady state in rat; format: ADME, organism-based; conditions: in vivo, read-out: Vdss
# [5] = biological target: Voltage-gated inwardly rectifying potassium channel KCNH2 (Homo sapiens, UniProt Q12809); experiment: Inhibition of human ERG
# [6] = Plasma clearance in dog; format: ADME, organism-based, Canis lupus familiaris
# [7] = Oral bioavailability in dog; format: ADME, organism-based, Canis lupus familiaris; conditions: in vivo
# [8] = Plasma clearance in rat; format: ADME, organism-based
# [9] = Volume of distribution at steady state in dog; format: ADME, organism-based, Canis lupus familiaris; conditions: in vivo, read-out: Vdss
# [10] = Oral bioavailability in rat; format: ADME, organism-based; conditions: in vivo
# [11] = Half life in rat; format: ADME, organism-based; conditions: in vivo
# T1 sequence (P08684 whole entry): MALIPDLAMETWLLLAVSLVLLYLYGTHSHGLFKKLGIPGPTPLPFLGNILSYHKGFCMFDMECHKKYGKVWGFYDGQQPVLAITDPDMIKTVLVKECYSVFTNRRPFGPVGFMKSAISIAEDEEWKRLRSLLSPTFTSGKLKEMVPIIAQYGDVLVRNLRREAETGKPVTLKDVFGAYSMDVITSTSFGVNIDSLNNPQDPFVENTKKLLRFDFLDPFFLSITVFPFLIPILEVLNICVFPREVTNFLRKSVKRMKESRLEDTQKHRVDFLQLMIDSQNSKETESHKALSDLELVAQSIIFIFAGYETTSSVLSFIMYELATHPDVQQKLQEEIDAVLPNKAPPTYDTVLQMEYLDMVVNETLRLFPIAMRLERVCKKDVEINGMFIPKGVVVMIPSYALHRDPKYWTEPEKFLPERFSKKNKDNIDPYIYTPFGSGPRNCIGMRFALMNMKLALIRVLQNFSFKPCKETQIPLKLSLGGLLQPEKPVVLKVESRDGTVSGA
# Sequence of Cytochrome P450 3A4 (P08684 whole entry): as above
# Sequence of Voltage-gated inwardly rectifying potassium channel KCNH2 (Q12809 whole entry): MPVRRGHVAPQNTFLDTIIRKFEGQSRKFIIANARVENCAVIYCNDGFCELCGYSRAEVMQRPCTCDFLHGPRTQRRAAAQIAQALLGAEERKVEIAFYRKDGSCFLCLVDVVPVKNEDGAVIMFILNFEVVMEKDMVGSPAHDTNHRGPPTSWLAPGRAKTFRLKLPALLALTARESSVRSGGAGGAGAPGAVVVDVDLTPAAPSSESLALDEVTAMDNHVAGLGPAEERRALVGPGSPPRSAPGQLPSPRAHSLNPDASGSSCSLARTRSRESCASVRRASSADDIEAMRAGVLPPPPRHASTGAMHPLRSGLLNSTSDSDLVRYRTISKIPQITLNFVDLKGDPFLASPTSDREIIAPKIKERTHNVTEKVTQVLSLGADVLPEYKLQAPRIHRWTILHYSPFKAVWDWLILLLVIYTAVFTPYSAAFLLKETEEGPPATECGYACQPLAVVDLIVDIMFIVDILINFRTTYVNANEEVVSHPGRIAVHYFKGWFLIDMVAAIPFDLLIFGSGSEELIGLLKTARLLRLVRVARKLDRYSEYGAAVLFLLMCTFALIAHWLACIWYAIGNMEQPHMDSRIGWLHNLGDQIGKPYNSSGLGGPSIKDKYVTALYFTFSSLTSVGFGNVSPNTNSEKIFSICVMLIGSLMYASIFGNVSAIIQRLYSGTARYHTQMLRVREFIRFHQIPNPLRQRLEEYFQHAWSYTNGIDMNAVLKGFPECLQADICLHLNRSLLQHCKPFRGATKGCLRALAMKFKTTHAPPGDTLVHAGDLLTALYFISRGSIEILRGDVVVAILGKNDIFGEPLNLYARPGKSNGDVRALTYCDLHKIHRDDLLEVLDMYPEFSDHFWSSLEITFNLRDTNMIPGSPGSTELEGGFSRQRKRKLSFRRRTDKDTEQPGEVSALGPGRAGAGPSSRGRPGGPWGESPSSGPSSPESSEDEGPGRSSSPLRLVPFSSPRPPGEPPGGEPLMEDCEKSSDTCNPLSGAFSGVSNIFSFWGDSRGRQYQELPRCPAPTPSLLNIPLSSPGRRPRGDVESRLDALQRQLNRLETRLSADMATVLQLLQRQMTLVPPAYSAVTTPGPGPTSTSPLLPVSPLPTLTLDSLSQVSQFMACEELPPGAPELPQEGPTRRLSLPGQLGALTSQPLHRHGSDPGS
SMILES,"inhibition at 30 min, 10 µM (CYP3A4 [1])",inhibition at 10 µM (CYP3A4 [2]),other results
Cn1cc(-c2cnc3ccc4ccc(CS(=O)(=O)NCc5cccc[n+]5[O-])cc4c(=O)c3c2)cn1,0%,24%,
Cn1cc(-c2cnc3ccc4ccc(CS(=O)(=O)NCc5cccnc5)cc4c(=O)c3c2)cn1,0%,30%,
Cn1cc(-c2cnc3ccc4ccc(CC(=O)NCc5ccccn5)cc4c(=O)c3c2)cn1,,,TDI (Cytochrome P450 3A4): < 10%
Cn1cc(-c2cnc3ccc4ccc(CC(N)=O)cc4c(=O)c3c2)cn1,,,TDI (Cytochrome P450 3A4): < 10%
Cn1cc(-c2cnc3ccc4ccc(CS(=O)(=O)NCc5ccccc5Cl)cc4c(=O)c3c2)cn1,0%,17%,
Cc1nccc(CNS(=O)(=O)Cc2ccc3ccc4ncc(-c5cnn(C)c5)cc4c(=O)c3c2)n1,5%,22%,

# Further lines, with some results ahead:
"inhibition at 30 min, 10 µM (CYP3A4 [1])",inhibition at 10 µM (CYP3A4 [2]),SMILES,other results
35%,0%,Cn1cc(-c2cnc3ccc4ccc(CS(=O)(=O)NCC5COCCO5)cc4c(=O)c3c2)cn1 (stereo not drawn),
1%,29%,Cn1cc(-c2cnc3ccc4ccc(CS(=O)(=O)NCC5CCCCN5)cc4c(=O)c3c2)cn1 (stereo not drawn),
17%,42%,Cn1cc(-c2cnc3ccc4ccc(CS(=O)(=O)NCc5ccc(F)cc5F)cc4c(=O)c3c2)cn1,
6%,0%,CN(C)S(=O)(=O)Cc1ccc2ccc3ncc(-c4cnn(C)c4)cc3c(=O)c2c1,
30%,,CN(C)S(=O)(=O)Nc1ccc2ccc3ncc(-c4cnn(C)c4)cc3c(=O)c2c1,half-life [3]: 48 min; Vd [4]: 2.5 L/kg; inhibition (INH) [5]: Not Active; clearance [6]: 57 mL/min/kg; bioavailability [7]: 16%; clearance [8]: 40 mL/min/kg; Vd [9]: 3.5 L/kg; bioavailability [10]: 24%; half-life [11]: 42 min
